According to ChEMBL document CHEMBL1212902, “Efficient synthesis and biological evaluation of demethyl geranylgeranoic acid derivatives” (Bioorg Med Chem, 2010):
Activity calls are given as the source filed them. The rule behind the calls is not given here.

Key:
HL-60 [1] = assay: Cell cycle arrest in human HL60 cells assessed as accumulation at G0/G1 phase at 25 uM after 24 hrs by flow cytometry; type: functional, cell-based
In short: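 HL-60 cells grown in RPMI-1640 with 10% charcoal-stripped FCS and kanamycin at 37 °C in 5% CO2. Cells were exposed at 2.5 × 10^-5 M for 24 h, stained with propidium iodide at 4 °C for 20 min and analysed on a 488 nm flow cytometer. The percentage of cells in G0/G1 is given relative to untreated cells.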

[2] = molecular target: T1, Retinoic acid receptor RXR-alpha (Homo sapiens) (UniProt P19793); assay: Transcriptional activation of Gal4-tagged human RXRalpha expressed in human MG63 cells at 1 uM after 48 hrs; type: cell-based; details: MG-63
T1 sequence (whole entry): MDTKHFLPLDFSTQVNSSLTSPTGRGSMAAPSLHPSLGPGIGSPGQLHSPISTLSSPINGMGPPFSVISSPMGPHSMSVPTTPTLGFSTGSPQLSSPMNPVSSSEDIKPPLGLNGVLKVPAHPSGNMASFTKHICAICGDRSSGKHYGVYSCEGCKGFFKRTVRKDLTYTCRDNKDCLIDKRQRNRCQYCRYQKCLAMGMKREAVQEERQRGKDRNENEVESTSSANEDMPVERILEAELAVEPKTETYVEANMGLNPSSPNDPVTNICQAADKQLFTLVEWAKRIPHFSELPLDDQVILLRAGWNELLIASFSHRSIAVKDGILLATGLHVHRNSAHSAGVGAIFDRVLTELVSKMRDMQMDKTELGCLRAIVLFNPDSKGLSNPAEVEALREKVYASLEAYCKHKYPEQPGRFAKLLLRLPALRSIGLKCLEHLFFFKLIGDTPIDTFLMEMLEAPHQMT
In short: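 Human osteosarcoma MG-63 cells in DMEM with 10% charcoal-stripped FCS were seeded at 2 × 10^5/well the day before transfection. They were cotransfected with human RXR fused to the GAL4 DNA-binding domain, a GAL4-site luciferase reporter and a pRL-CMV control. Cells were then exposed at 10^-6 M for 48 h. Firefly luciferase was normalised to Renilla and expressed as fold over ethanol vehicle, from three experiments with SEM.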

HL-60 [3] = assay: Induction of cell differentiation in human HL60 cells assessed as differentiation in to granulocytes; type: functional, cell-based
[4] = molecular target: T2, Cellular retinoic acid-binding protein 2 (Rattus norvegicus) (UniProt P51673); assay: Transcriptional activation of rat CRABP2 expressed in human MG63 cells coexpressing RXRE at 1 uM after 48 hrs; type: cell-based; details: MG-63
T2 sequence (whole entry): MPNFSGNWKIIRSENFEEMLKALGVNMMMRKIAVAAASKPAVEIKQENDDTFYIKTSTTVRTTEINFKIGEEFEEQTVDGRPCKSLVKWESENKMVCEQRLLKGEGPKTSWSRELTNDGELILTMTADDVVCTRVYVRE
In short: (§1)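 MG-63 cells were seeded at 2 × 10^5/well, then transfected using Tfx-50 with an SV40-Luc pGL3 reporter plus pRL-CMV. Cells were treated at 10^-6 M for 2 days. Luciferase was normalised to Renilla and reported as fold versus ethanol control, from at least three repeats with SEM.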

[5] = molecular target: T3, Retinoic acid receptor beta (Homo sapiens) (UniProt P10826); assay: Transcriptional activation of human RARbeta expressed in human MG63 cells coexpressing RARE at 1 uM after 48 hrs by luciferase reporter gene assay; type: cell-based; details: MG-63; in short: as §1
T3 sequence (whole entry): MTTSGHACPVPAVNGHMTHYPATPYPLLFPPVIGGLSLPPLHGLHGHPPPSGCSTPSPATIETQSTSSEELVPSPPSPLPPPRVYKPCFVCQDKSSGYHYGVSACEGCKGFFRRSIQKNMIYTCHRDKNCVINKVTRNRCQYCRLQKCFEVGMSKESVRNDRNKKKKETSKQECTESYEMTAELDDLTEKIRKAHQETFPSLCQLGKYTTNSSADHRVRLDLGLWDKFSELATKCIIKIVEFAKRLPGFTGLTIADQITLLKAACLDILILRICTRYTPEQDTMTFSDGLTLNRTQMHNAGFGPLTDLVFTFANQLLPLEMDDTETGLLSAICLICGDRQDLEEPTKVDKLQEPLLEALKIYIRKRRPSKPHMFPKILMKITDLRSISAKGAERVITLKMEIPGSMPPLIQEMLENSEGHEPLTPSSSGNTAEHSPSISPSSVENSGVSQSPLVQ

HL-60 [6] = assay: Antiproliferative activity against human HL60 cells after 24 hrs; type: functional, cell-based
HL-60 [7] = assay: Induction of apoptosis in human HL60 cells after 24 hrs; type: functional, cell-based; details: in the assay text read “after 3 days” for “after 24 hrs”
In short: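 HL-60 cells were seeded at 10^5 cells/well in RPMI-1640 and treated at 10^-6–10^-4 M. They were propidium iodide-stained and analysed by flow cytometry for cell cycle. Apoptosis is expressed as percent dead cells relative to the total untreated cell count, shown as mean with SEM.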

Activity [2] | Activity [4] | Activity [5] | Compound | Activity (HL-60 [1]) | Activity (HL-60 [3]) | Activity (HL-60 [6]) | Activity (HL-60 [7])
Active | inactive | Active | CC(C)=CCC/C(C)=C/CC/C(C)=C/CC/C=C/C(=O)O | Active | Active | Active | Active
– | inactive | Active | CC(C)=CCC/C=C/CC/C(C)=C/CC/C(C)=C/C(=O)O | – | – | – | –
– | inactive | Active | CC(C)=CCC/C(C)=C/CC/C=C/CC/C(C)=C/C(=O)O | – | – | – | –
– | inactive | Active | C/C=C/CC/C(C)=C/CC/C(C)=C/CC/C(C)=C/C(=O)O | – | – | – | –
